An excerpt weighted towards active compounds, which were near 2.1% of everything screened.
APJ agonist: agonists of human APJ apelin receptor. CHO-K1 APJ PathHunter beta-arrestin, luminescence; 0% DMSO wells, 100% apelin. activation, % at 20 µM. 330,000 tested, 0.11% active;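 active means activation more than six SD over the plate average, tested at 20 µM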;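 further: 0% = DMSO alone and 100% = apelin-13 at 10 nM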
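system = engineered CHO-K1 APJ arrestin reporter cells | input = 1000 cells per well | timing = overnight seeding, 90 min compound at 25 °C, 1 h detection | measured by = enzyme-fragment complementation luminescence | read-out = beta-arrestin recruitment to APJ as agonist activity, luminescent signal | control set = negative DMSO alone, positive Apelin-13 at 10 nM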
m5-HT2A agonist: mouse HTR2A agonism via beta-arrestin recruitment | activation, % at 7.6 µM | CHO-K1 mHTR2A beta-arrestin complementation, luminescence; percent of 30 µM serotonin response | P35363 | AID 624169 | 360,000 tested, 0.66% active;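 active means activation above a run cutoff, the mean activation of all tested compounds plus 3 SD, cut at about 14% in these data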;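 further: 0% = plate median of compound wells and 100% = 30 µM serotonin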
APJ antagonist: blocks the human apelin receptor APJ. inhibition, % at 20 µM. AID 2521. CHO-K1 APJ beta-arrestin complementation, luminescence. 330,000 tested, 0.32% active. P35414;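 active means inhibition above about 40% at 20 µM, limit read from the data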;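 further: cells challenged with 10 nM apelin-13 agonist together with compound; plate controls were apelin-13 plus DMSO wells for no effect and DMSO wells lacking apelin-13 for full effect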
CCR6 antagonist: CCR6 (human) receptor antagonism. CHO-K1 CCR6 PathHunter beta-arrestin, luminescence, CCL20-stimulated. inhibition, % at 20 µM. 340,000 tested, 0.49% active;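 active means compounds whose inhibition of the agonist-driven luminescence signal at 20 µM reaches about 50%, limit read from the data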;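 further: cells stimulated with CCL20 at 14 nM final; plate controls were DMSO with CCL20 for no effect and DMSO without agonist for full effect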
Target sequence (P51684 whole entry, looked up): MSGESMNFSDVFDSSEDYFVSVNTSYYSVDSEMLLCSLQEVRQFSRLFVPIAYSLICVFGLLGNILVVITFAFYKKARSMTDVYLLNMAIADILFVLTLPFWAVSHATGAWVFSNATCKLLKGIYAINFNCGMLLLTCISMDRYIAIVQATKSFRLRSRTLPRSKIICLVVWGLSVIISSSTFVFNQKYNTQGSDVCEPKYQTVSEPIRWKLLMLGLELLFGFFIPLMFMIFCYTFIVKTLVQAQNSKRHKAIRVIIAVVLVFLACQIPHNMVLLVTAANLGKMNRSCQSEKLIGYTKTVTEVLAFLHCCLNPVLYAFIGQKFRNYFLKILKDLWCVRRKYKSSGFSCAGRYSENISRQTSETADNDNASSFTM
CXCR6 inh: blocks human CXCR6 beta-arrestin recruitment | O00574 | CHO-K1 PathHunter CXCR6 beta-arrestin, luminescence | inhibition, % at 20 µM | 360,000 tested, 0.36% active | AID 602244; in the data active means inhibition above about 34%, passing the limit was not always enough;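 further: antagonist mode with CXCL16 agonist at 10 nM final; 0% = 10 nM CXCL16 with DMSO and 100% = unstimulated wells without agonist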
EBI2 block: blocks human EBI2 receptor beta-arrestin signaling; P32249; EBI2 beta-arrestin recruitment, luminescence, 7a,25-OHC stimulated; inhibition, % at 5 µM; 360,000 tested, 0.81% active; AID 651636; in the data active means inhibition above about 38%;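 further: enzyme fragment complementation signal reports receptor beta-arrestin coupling in cells; 0% = agonist plus DMSO wells and 100% = wells without agonist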
Starred values were filed as active, the others as inactive.

Screening O=C(CN1CCCC1c1cccs1)N1CCN(S(=O)(=O)c2cccc(F)c2)CC1 (stereo not drawn) returned APJ agonist -5, m5-HT2A agonist 4, APJ antagonist 3, CCR6 antagonist 3, CXCR6 inh -6 and EBI2 block 4.
For CSc1ccc(C(=O)C2CCCN(C(=O)c3ccsc3)C2)cc1 (stereo not drawn) the results were APJ agonist -2, m5-HT2A agonist -5, APJ antagonist -13, CCR6 antagonist 12, CXCR6 inh -2 and EBI2 block -14.
`CSc1ccc(S(=O)(=O)NCC(=O)OCC(=O)N2CCCC2=O)cc1[N+](=O)[O-]` gave APJ agonist 0, m5-HT2A agonist -4, APJ antagonist -5, CCR6 antagonist -20, CXCR6 inh -10 and EBI2 block 2.
O=C1N=c2ccccc2=C1c1sc(NS(=O)(=O)Cc2ccccc2)nc1O was read as APJ agonist -6, m5-HT2A agonist 1, APJ antagonist 13, CCR6 antagonist 76*, CXCR6 inh 10 and EBI2 block 9.
Cc1ccc(-c2noc(CSc3nnc(Cc4cccs4)n3-c3ccccc3)n2)cc1 was read as APJ agonist -2, m5-HT2A agonist 21*, APJ antagonist -49, CCR6 antagonist 34, CXCR6 inh 18 and EBI2 block 10.
`O=C(/C=C/c1ccccc1)NNc1ccc(Cl)cc1` gave APJ agonist -8, m5-HT2A agonist -3, APJ antagonist 62*, CCR6 antagonist 12, CXCR6 inh 7 and EBI2 block 4.
Screening O=C(CCn1cnnn1)N1CCCC(Nc2ccc(F)cc2)C1 (stereo not drawn) returned APJ agonist 5, m5-HT2A agonist 2, APJ antagonist -3, CCR6 antagonist 17, CXCR6 inh 2 and EBI2 block -6.
For CC(C)n1cc(C#N)c(N)n1 the results were m5-HT2A agonist 3, CCR6 antagonist -2, CXCR6 inh -3 and EBI2 block 4.
COc1cc(/C=C2\SC(=S)N(c3cccnc3)C2=O)ccc1O was read as APJ agonist -9, m5-HT2A agonist 0, APJ antagonist 53*, CCR6 antagonist 75*, CXCR6 inh 65* and EBI2 block 6.
Screening C=CCN1C=C/C(=C\C=C(C#N)C#N)c2ccccc21 returned APJ agonist -16, m5-HT2A agonist -7, APJ antagonist 70*, CCR6 antagonist 74*, CXCR6 inh 46* and EBI2 block 26.
For O=C1CCN(Cc2ccccc2)CCN1[C@H](CO)Cc1ccccc1 the results were APJ agonist 2, m5-HT2A agonist 2, APJ antagonist 7, CCR6 antagonist 2, CXCR6 inh 2 and EBI2 block 4.
For CC(=O)NCC1COc2ccccc2O1 (stereo not drawn) the results were APJ agonist -6, m5-HT2A agonist 12, APJ antagonist 10, CCR6 antagonist -6, CXCR6 inh 10 and EBI2 block 2.
For CCN1C(=O)/C(=C/C=C2\C=CN(CC)c3ccccc32)SC1=S the results were m5-HT2A agonist 1, CCR6 antagonist 53*, CXCR6 inh 34 and EBI2 block 16.
`COc1cc2ccccc2cc1C(=O)Nc1ccc(Br)cn1` gave APJ agonist 2, m5-HT2A agonist 2, APJ antagonist 7, CCR6 antagonist 2, CXCR6 inh -17 and EBI2 block 47*.
For COc1ccccc1-c1ccc2nnc(SC)n2n1 the results were APJ agonist 2, m5-HT2A agonist 1, APJ antagonist 12, CCR6 antagonist 3, CXCR6 inh 6 and EBI2 block -12.
Screening COc1cccc(CN2CCN(Cc3cc(OC)c(OC)c(OC)c3)CC2)c1OC returned APJ agonist 4, m5-HT2A agonist 0, APJ antagonist 14, CCR6 antagonist 10, CXCR6 inh -18 and EBI2 block 0.
Screening C[C@H]1CN([C@@H](C)CO)S(=O)(=O)c2ccc(Br)cc2O[C@H]1CN(C)C(=O)c1cccnc1 returned m5-HT2A agonist 1, CXCR6 inh -5 and EBI2 block -4.
`O=[N+]([O-])c1ccc(N/N=C/c2ccc[nH]2)cc1` gave m5-HT2A agonist 7, CCR6 antagonist 55*, CXCR6 inh 10 and EBI2 block 5.
Cc1noc(C)c1S(=O)(=O)NC(=O)C1(C)CCN1C(=O)CC(c1ccccc1)c1ccccc1 (stereo not drawn) was read as m5-HT2A agonist 0, CXCR6 inh -5 and EBI2 block -1.
`Cc1nn(-c2ccccc2)c2sc(C(=O)N(CC(=O)NC(C)(C)C)Cc3ccco3)cc12` gave APJ agonist -2, m5-HT2A agonist -5, APJ antagonist 11, CCR6 antagonist 57*, CXCR6 inh 5 and EBI2 block 9.
Screening CC/C(=C\C1CCCCC1)C(NP(=O)(c1ccccc1)c1ccccc1)c1ccccc1 (stereo not drawn) returned APJ agonist -2, m5-HT2A agonist 4, APJ antagonist 21, CCR6 antagonist 35, CXCR6 inh 44* and EBI2 block -22.
For CCOCC(=O)N(CC)Cc1ccccc1 the results were APJ agonist -1, m5-HT2A agonist 4, APJ antagonist 0, CCR6 antagonist 9, CXCR6 inh 4 and EBI2 block 0.
For O[C@@H]1CN(CC2CCCCC2)[C@@H](c2ccccc2)C[C@H]1n1cc(-c2ccc(F)cc2)nn1 the results were m5-HT2A agonist 3, CXCR6 inh 2 and EBI2 block 17.
`Cc1ccc(OCC(=O)N2CCN(c3ccc([N+](=O)[O-])c(N4CCOCC4)c3)CC2)cc1` gave APJ agonist -8, m5-HT2A agonist 4, APJ antagonist 5, CCR6 antagonist 14, CXCR6 inh 4 and EBI2 block 56*.
For O=C1C=CC2(O[C@H](c3ccccc3)[C@@H](c3ccccc3)O2)[C@H](Sc2ccccc2O)C1 the results were m5-HT2A agonist -1, CCR6 antagonist 104*, CXCR6 inh 94* and EBI2 block 72*.
Screening Cc1cc(Cl)ccc1NNC(=O)c1c(C)noc1C returned APJ agonist -2, m5-HT2A agonist 2, APJ antagonist -14, CCR6 antagonist -9, CXCR6 inh -11 and EBI2 block -10.
